Data taken from ChEMBL document CHEMBL2311462, “Design, synthesis, and functional evaluation of leukocyte function associated antigen-1 antagonists in early and late stages of cancer development” (J Med Chem, 2013).
Blank lines part the entries; values can stand above or below the compound they belong to. Activity calls are given as the source filed them. The calls are words filed in the database; no cut-off is given here.

How the values were obtained:
[1] = Binding affinity to I-domain of human integrin alphaL (amino acid residues 128 to 307) plus initial methionine K287C/K294C mutant expressed in BL21 cells by NMR spectroscopy; assay type: cell-based
Integrin alpha-L = target: T1, Integrin alpha-L (Homo sapiens, UniProt P20701); assay: Binding affinity to I-domain of human integrin alphaL (amino acid residues 128 to 307) plus initial methionine expressed in Escherichia coli by NMR spectroscopy
T1 sequence (P20701 whole entry): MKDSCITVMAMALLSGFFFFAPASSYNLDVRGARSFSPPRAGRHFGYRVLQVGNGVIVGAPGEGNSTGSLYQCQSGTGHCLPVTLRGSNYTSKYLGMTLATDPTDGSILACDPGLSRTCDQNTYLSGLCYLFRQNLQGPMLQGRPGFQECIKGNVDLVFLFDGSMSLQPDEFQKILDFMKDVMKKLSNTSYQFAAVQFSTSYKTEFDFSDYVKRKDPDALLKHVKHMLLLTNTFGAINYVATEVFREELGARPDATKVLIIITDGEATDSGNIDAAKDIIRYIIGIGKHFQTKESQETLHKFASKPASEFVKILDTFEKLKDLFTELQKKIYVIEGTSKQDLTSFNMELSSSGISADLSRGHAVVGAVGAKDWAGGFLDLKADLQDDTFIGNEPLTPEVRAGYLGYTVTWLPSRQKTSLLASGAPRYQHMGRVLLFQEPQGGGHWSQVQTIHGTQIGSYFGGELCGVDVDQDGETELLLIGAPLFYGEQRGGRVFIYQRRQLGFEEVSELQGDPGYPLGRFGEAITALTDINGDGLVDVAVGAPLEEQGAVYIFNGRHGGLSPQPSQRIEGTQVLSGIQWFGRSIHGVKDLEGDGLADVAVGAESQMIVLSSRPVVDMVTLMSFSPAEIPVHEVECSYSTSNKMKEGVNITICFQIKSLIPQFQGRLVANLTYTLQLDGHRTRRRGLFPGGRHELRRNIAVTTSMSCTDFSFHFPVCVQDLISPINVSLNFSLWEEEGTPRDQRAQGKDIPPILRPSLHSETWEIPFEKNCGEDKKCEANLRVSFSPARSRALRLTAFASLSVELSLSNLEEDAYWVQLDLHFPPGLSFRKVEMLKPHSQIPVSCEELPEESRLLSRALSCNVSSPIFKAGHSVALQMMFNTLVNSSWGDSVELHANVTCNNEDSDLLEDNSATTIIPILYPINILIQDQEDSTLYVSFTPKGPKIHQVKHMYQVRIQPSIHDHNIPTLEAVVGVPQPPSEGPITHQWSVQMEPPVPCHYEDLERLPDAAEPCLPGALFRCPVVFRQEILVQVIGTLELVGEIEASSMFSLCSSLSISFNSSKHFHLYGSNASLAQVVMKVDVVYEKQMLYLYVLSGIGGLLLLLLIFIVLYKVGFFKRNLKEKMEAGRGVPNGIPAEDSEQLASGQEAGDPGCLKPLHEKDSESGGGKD

B16 [2] = assay: Inhibition of VEGF production in mouse B16 M cells at 10 ug/ml preincubated for 30 mins prior to H2O2 addition measured after 2 hrs by ELISA; assay type: functional, cell-based
B16 [3] = assay: Inhibition of VEGF production in mouse B16 M cells at 10 ug/ml preincubated for 30 mins prior to ICAM addition measured after 2 hrs by ELISA; assay type: functional, cell-based
[4] = target: T2, Integrin alpha-L (Homo sapiens) (UniProt P20701); assay: Inhibition of LFA-1/ICAM-1 interaction in human peripheral blood leukocytes assessed as reduction on PMA-induced adhesion to immobilized human recombinant ICAM-1 at 20 ug/ 5 x 10^5 cells after 30 mins by fluorescence assay; assay type: cell-based
T2 sequence (whole entry): T1 sequence (P20701 whole entry)
Procedure, shortened: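 Human peripheral blood leukocytes were stimulated with PMA and preincubated with compound. Adhesion to immobilized recombinant human ICAM-1, a commercial form containing all five extracellular domains, was then quantified. Significance was assessed by ANOVA with Bonferroni post hoc test.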

CT26 [5] = assay: Antimetastatic activity against mouse CT26 cells allografted in BALB/c mouse assessed as decrease in cancer cell volume in liver at 10 ug/ml preincubated for 30 mins prior to inoculation measured on day 14 relative to control; assay type: functional
Procedure, shortened: (§1)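 Male BALB/c mice, 6–8 weeks old and anesthetized (n = 10 per group; three independent experiments), received an intrasplenic injection of 1.5 × 10⁵ viable CT26-CC cells in 0.1 mL Hank's balanced salt solution. Mice were killed on day 14. Densitometric and stereological image analysis gave metastases per 100 mm³ liver (fifteen sections per liver) and the percentage of liver volume occupied.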

CT26 [6] = assay: Antimetastatic activity against mouse CT26 cells allografted in BALB/c mouse assessed as reduction in metastasis density at 10 ug/ml preincubated for 30 mins prior to inoculation measured on day 14 relative to control; assay type: functional; procedure, shortened: as §1
[7] = target: T3, Integrin alpha-L (Mus musculus) (UniProt P24063); assay: Inhibition of LFA-1/ICAM-1 interaction in mouse Lim51b cells assessed as PMA-induced adhesion to ICAM-1 expressing HSE cells at 20 ug/ 5 x 10^5 cells after 30 mins by fluorometric microplate reader analysis; assay type: cell-based
T3 sequence (whole entry): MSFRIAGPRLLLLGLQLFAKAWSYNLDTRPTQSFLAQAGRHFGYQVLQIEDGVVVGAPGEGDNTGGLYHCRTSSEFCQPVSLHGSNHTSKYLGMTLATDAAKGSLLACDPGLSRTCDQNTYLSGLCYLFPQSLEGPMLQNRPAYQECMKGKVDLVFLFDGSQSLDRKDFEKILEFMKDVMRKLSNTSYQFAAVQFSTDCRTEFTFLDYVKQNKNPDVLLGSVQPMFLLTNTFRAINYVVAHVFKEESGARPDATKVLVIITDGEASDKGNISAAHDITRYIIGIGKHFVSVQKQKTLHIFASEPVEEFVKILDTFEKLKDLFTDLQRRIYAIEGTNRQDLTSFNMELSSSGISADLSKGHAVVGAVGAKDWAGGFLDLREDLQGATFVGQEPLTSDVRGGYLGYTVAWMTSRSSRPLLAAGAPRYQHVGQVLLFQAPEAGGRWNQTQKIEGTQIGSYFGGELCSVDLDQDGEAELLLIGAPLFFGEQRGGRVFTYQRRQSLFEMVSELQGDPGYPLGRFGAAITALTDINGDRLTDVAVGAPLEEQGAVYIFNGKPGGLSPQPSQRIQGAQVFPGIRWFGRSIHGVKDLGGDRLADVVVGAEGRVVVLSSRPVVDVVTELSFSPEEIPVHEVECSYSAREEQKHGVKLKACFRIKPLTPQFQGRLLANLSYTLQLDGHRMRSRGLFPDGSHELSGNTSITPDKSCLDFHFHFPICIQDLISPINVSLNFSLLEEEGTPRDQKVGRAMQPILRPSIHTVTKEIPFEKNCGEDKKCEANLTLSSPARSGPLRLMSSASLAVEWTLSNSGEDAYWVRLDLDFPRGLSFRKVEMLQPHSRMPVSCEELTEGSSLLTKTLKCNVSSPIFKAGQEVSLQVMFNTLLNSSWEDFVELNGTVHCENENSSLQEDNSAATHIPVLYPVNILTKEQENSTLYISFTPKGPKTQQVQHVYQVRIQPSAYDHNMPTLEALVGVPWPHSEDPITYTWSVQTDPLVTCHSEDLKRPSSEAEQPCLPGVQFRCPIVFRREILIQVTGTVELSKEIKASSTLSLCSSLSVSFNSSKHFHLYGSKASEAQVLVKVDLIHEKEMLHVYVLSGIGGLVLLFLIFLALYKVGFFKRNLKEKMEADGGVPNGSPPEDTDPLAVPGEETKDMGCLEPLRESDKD
Procedure, shortened: (§2)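 CT26-CC or Lim51b-CC cells were stimulated with PMA and preincubated for 30 min with compound or anti-LFA-1 antibody. Adhesion to hepatic sinusoidal endothelial cells was then quantified using a previously validated in vitro bioassay. Significance was assessed by ANOVA with Bonferroni post hoc test.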

B16M = assay: Inhibition of VLA-4/VCAM-1 interaction in mouse B16M cells assessed as PMA-induced adhesion to immobilized VCAM-1 at 25 ug/ 5 x 10^5 cells after 30 mins by microplate reader analysis; assay type: cell-based
[8] = target: T3, Integrin alpha-L (Mus musculus); assay: Inhibition of LFA-1/ICAM-1 interaction in mouse CT26 cells assessed as PMA-induced adhesion to ICAM-1 expressing HSE cells at 20 ug/ 5 x 10^5 cells by fluorometric microplate reader analysis; assay type: cell-based; procedure, shortened: as §2
BL21 = assay: Inhibition of I-domain of human integrin alphaL (amino acid residues 128 to 307) plus initial methionine K287C/K294C mutant-ICAM1 interaction expressed in BL21 cells after 4 hrs by NMR analysis
Homo sapiens = species on record: Homo sapiens; assay: Binding affinity to protein G B1-domain (unknown origin)
[9] = target: Integrin alpha-2 (Homo sapiens) (UniProt P17301); assay: Binding affinity to integrin alpha2 I-domain (unknown origin)
CT26 [10] = assay: Antitumor activity against mouse CT26 cells allografted in BALB/c mouse assessed as decrease in expression level of protein Ki67 at 2.5 mg/kg, sc measured on day 15 relative to control; assay type: functional; parameters: scale not given: the % may be the effect or the level left; conditions: route subcutaneous
Procedure, shortened: (§3)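 BALB/c mice were injected subcutaneously with 5 × 10⁵ CT26-CC cells. Compound/PAMAM G3.5 was then given as daily subcutaneous injections at 2.5 mg/kg. Primary tumors were removed on day 15 and their volume was measured. Ki67 was scored by immunohistochemistry as the percentage of positive tumor cells across 10 random fields. Significance was assessed by ANOVA with a post hoc test.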

CT26 [11] = assay: Antitumor activity against mouse CT26 cells allografted in BALB/c mouse assessed as decrease in tumor volume at 2.5 mg/kg, sc measured on day 15 relative to control; assay type: functional; parameters: scale not given: the % may be the effect or the level left; conditions: route subcutaneous; procedure, shortened: as §3

Sequence of Integrin alpha-2 (Homo sapiens) (P17301 whole entry): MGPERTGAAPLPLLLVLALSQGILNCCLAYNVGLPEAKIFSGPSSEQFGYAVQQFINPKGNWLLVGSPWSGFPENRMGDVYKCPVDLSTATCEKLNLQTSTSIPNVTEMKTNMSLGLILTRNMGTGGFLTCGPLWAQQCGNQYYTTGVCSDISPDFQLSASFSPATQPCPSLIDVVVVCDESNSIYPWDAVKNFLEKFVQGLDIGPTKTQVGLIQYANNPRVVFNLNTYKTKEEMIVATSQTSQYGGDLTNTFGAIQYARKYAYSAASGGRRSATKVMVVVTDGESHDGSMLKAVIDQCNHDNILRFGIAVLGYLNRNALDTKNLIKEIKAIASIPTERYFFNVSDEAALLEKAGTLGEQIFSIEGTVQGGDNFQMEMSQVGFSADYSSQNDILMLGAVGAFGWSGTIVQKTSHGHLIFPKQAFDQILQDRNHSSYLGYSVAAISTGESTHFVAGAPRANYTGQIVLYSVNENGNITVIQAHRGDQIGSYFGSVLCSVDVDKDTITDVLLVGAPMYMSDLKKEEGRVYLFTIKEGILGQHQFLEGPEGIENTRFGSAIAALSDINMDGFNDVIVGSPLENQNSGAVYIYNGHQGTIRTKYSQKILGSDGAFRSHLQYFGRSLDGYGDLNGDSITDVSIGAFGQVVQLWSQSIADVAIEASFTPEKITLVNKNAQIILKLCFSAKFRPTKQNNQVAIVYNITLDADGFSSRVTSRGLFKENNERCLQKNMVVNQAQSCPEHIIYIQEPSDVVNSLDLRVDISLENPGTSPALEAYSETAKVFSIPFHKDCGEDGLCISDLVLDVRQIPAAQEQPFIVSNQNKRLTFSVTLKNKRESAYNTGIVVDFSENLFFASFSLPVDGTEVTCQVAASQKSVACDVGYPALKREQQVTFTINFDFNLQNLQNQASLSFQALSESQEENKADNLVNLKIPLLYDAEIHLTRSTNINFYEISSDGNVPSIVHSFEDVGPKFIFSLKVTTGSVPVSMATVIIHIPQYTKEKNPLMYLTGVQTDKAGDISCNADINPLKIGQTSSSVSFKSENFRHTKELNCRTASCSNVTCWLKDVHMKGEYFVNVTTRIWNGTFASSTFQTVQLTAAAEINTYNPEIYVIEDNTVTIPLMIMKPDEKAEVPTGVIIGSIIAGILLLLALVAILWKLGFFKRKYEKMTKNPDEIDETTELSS

Structure (SMILES): CC[C@H](C)[C@H](OCc1ccccc1)[C@H]1[C@H]([N+](=O)[O-])[C@H](c2ccccc2)N[C@@H]1C(=O)NCC(=O)O
inhibition [8]: inactive

Structure (SMILES): CC[C@H](C)[C@H](OCc1ccccc1)[C@H]1[C@H]([N+](=O)[O-])[C@H](c2ccccc2)N[C@@H]1C(=O)NCCC(=O)O
inhibition [7]: Active
inhibition [8]: Active

Structure (SMILES): CC[C@H](C)[C@H](OCc1ccccc1F)[C@H]1[C@H]([N+](=O)[O-])[C@H](c2ccsc2)N[C@@H]1C(=O)NCCC(=O)O
inhibition [8]: inactive

Structure (SMILES): CC[C@H](C)[C@H](OCc1ccccc1)[C@H]1[C@H]([N+](=O)[O-])[C@H](c2ccccc2)N(C(=O)CN)[C@]1(C)C(=O)NCCC(=O)O
Activity (CT26 [10]): 40%
Activity (CT26 [11]): 77%
inhibition [8]: Active

Structure (SMILES): CC[C@H](C)C(=O)O[C@H]1C[C@@H](C)C=C2C=C[C@H](C)[C@H](CC[C@@H]3C[C@@H](O)CC(=O)O3)[C@H]21
Activity [9]: inactive

Structure (SMILES): CC[C@H](C)[C@H](OCc1ccccc1)[C@H]1[C@H]([N+](=O)[O-])[C@H](c2ccccc2)N[C@@H]1C(=O)NCCCCCC(=O)O
Activity (CT26 [10]): 40%
Activity (CT26 [11]): 85%
inhibition [4]: Active
inhibition [8]: Active

Second part, led by results:

Kd (Integrin alpha-L): 10.1 µM
inhibition [4]: Active
inhibition [7]: Active
inhibition [8]: Active
Structure (SMILES): CC[C@H](C)[C@H](OCc1ccccc1)[C@H]1[C@H]([N+](=O)[O-])[C@H](c2ccccc2)N[C@]1(C)C(=O)NCCC(=O)O
Kd [1]: 81.1 µM
inhibition (B16 [2]): Active
inhibition (B16 [3]): Active
fold change (FC) (CT26 [5]): 25
fold change (FC) (CT26 [6]): 25
inhibition (B16M): inactive
inhibition (BL21): inactive

inhibition [8]: Active
Structure (SMILES): CC[C@H](C)[C@H](OCc1ccccc1)[C@H]1[C@H]([N+](=O)[O-])[C@H](c2ccccc2)N[C@@H]1C(=O)NCCCC(=O)O

inhibition [8]: Active
Structure (SMILES): CC[C@H](C)[C@H](OCc1ccccc1)[C@H]1[C@H]([N+](=O)[O-])[C@H](c2ccccc2)N[C@@H]1C(=O)NCCCCC(=O)O

Kd (Integrin alpha-L): 7.4 µM
Activity (Homo sapiens): inactive
Activity [9]: inactive
inhibition [8]: Active
Structure (SMILES): CC[C@H](C)[C@H](OCc1ccccc1)[C@H]1[C@H]([N+](=O)[O-])[C@H](c2ccccc2)N[C@]1(C)C(=O)NCCCC(=O)O

inhibition [8]: Active
Structure (SMILES): CC[C@H](C)[C@H](OCc1ccccc1)[C@H]1[C@H]([N+](=O)[O-])[C@H](c2ccccc2)N[C@]1(C)C(=O)NCCCCCC(=O)O

inhibition [8]: Active
Structure (SMILES): CC[C@H](C)[C@H](OCc1ccccc1)[C@H]1[C@H]([N+](=O)[O-])[C@H](c2ccccc2)N[C@]1(C)C(=O)NCCCCC(=O)O
